According to ChEMBL document CHEMBL1152942, “Chemistry of renieramycins. Part 8: synthesis and cytotoxicity evaluation of renieramycin M-jorunnamycin A analogues” (Bioorg Med Chem, 2009):
Calls of active or inactive are those of the source. The calls are words filed in the database; no cut-off is given here.

How the values were obtained:
Type in all cases: functional, cell-based
[1] = tested on: MDA-MB-435; experiment: Cytotoxicity against human MDA-MB-435 cells after 3 days by MTT assay
[2] = tested on: HCT-116; experiment: Cytotoxicity against human HCT116 cells after 3 days by MTT assay
Summary of the method: (§1)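 HCT116 colon carcinoma cells were seeded at 1500 cells/well 24 h before treatment. They were exposed to threefold serial dilutions from 100 nM to 0.41 nM, with under 1% DMSO final (20 mM DMSO stocks), for 3 days. Growth was read by MTT absorbance at 540 nm. IC50 was taken as 50% growth inhibition relative to untreated controls, in triplicate.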

[3] = tested on: QG-56; experiment: Cytotoxicity against human QG56 cells at 1.4 to 100 nM after 3 days by MTT assay
[4] = tested on: HCT-116; experiment: Cytotoxicity against human HCT116 cells at 1.4 to 100 nM after 3 days by MTT assay; summary of the method: as §1

Row | Structure (SMILES) | IC50 ([1]; Homo sapiens, MDA-MB-435, 72 h) | IC50 ([2]; Homo sapiens, HCT-116, 72 h) | also measured
1 | COC1=C(C)C(=O)C2=C(C1=O)[C@@H]1[C@@H]3CC4=C(C(=O)C(OC)=C(C)C4=O)[C@H](COC(=O)C4CC=CCC4)N3[C@@H](C#N)[C@H](C2)N1C (mixture of isomers) | 27 nM | 43 nM | 
2 | CCC(C)C(=O)OC[C@H]1C2=C(C[C@H]3[C@H]4C5=C(C[C@@H]([C@H](C#N)N13)N4C)C(=O)C(C)=C(OC)C5=O)C(=O)C(C)=C(OC)C2=O (mixture of isomers) | 12 nM | 33 nM | 
3 | COC1=C(C)C(=O)C2=C(C1=O)[C@@H]1[C@@H]3CC4=C(C(=O)C(OC)=C(C)C4=O)[C@H](COC(=O)c4ccccc4)N3[C@@H](C#N)[C@H](C2)N1C | 8.6 nM | 25 nM | 
4 | COC1=C(C)C(=O)C2=C(C1=O)[C@@H]1[C@@H]3CC4=C(C(=O)C(OC)=C(C)C4=O)[C@H](COC(=O)c4ccc5ccccc5n4)N3[C@@H](C#N)[C@H](C2)N1C | 4.2 nM | 11 nM | 
5 | COC1=C(C)C(=O)C2=C(C1=O)[C@@H]1[C@@H]3CC4=C(C(=O)C(OC)=C(C)C4=O)[C@H](COC(=O)c4ccc(OC)cc4)N3[C@@H](C#N)[C@H](C2)N1C | 8.9 nM | 26 nM | 
6 | COC1=C(C)C(=O)C2=C(C1=O)[C@@H]1[C@@H]3CC4=C(C(=O)C(OC)=C(C)C4=O)[C@H](CO)N3[C@@H](C#N)[C@H](C2)N1C [JOURNNAMYCIN A] | 290 nM | 130 nM | Activity [3]: Active
7 | CCCCCC(=O)OC[C@H]1C2=C(C[C@H]3[C@H]4C5=C(C[C@@H]([C@H](C#N)N13)N4C)C(=O)C(C)=C(OC)C5=O)C(=O)C(C)=C(OC)C2=O | 40 nM | 100 nM | 
8 | COC1=C(C)C(=O)C2=C(C1=O)[C@@H]1[C@@H]3CC4=C(C(=O)C(OC)=C(C)C4=O)[C@H](COC(=O)c4ccc([N+](=O)[O-])cc4)N3[C@@H](C#N)[C@H](C2)N1C | 9.4 nM | 26 nM | 
9 | COC1=C(C)C(=O)C2=C(C1=O)[C@@H]1[C@@H]3CC4=C(C(=O)C(OC)=C(C)C4=O)[C@H](COC(=O)c4ccccn4)N3[C@@H](C#N)[C@H](C2)N1C | 1.4 nM | 3.3 nM | 
10 | COC1=C(C)C(=O)C2=C(C1=O)[C@@H]1[C@@H]3CC4=C(C(=O)C(OC)=C(C)C4=O)[C@H](COC(=O)C4CC=CC4)N3[C@@H](C#N)[C@H](C2)N1C | 13 nM | 33 nM | 
11 | COC1=C(C)C(=O)C2=C(C1=O)[C@@H]1[C@@H]3CC4=C(C(=O)C(OC)=C(C)C4=O)[C@H](COC(=O)c4ccncc4)N3[C@@H](C#N)[C@H](C2)N1C | 4.4 nM | 10 nM | 
12 | C/C=C(/C)C(=O)OC[C@H]1C2=C(C[C@H]3[C@H]4C5=C(C[C@@H]([C@H](C#N)N13)N4C)C(=O)C(C)=C(OC)C5=O)C(=O)C(C)=C(OC)C2=O [RENIERAMYCIN M] |  |  | IC50 ([1]; mda-mb-435): 3.8 nM; IC50 ([2]; hct-116): 9.4 nM
13 | COC1=C(C)C(=O)C2=C(C1=O)[C@@H]1[C@@H]3CC4=C(C(=O)C(OC)=C(C)C4=O)[C@H](COC(=O)c4cnc5ccccc5c4)N3[C@@H](C#N)[C@H](C2)N1C | 3.8 nM | 10 nM | 
14 | COC1=C(C)C(=O)C2=C(C1=O)[C@@H]1[C@@H]3CC4=C(C(=O)C(OC)=C(C)C4=O)[C@H](COC=O)N3[C@@H](C#N)[C@H](C2)N1C | 38 nM | 38 nM | 
15 | COC1=C(C)C(=O)C2=C(C1=O)[C@@H]1[C@@H]3CC4=C(C(=O)C(OC)=C(C)C4=O)[C@H](COC(=O)C4CCCC4)N3[C@@H](C#N)[C@H](C2)N1C | 30 nM | 93 nM | 
16 | COC1=C(C)C(=O)C2=C(C1=O)[C@@H]1[C@@H]3CC4=C(C(=O)C(OC)=C(C)C4=O)[C@H](COC(=O)C4=CCCCC4)N3[C@@H](C#N)[C@H](C2)N1C | 29 nM | 49 nM | 
17 | COC1=C(C)C(=O)C2=C(C1=O)[C@@H]1[C@@H]3CC4=C(C(=O)C(OC)=C(C)C4=O)[C@H](COC(=O)C4=CCCC4)N3[C@@H](C#N)[C@H](C2)N1C | 13 nM | 33 nM | 
18 | COC1=C(C)C(=O)C2=C(C1=O)[C@@H]1[C@@H]3CC4=C(C(=O)C(OC)=C(C)C4=O)[C@H](COC(=O)c4ccccc4OC)N3[C@@H](C#N)[C@H](C2)N1C | 11 nM | 34 nM | 
19 | COC1=C(C)C(=O)C2=C(C1=O)[C@@H]1[C@@H]3CC4=C(C(=O)C(OC)=C(C)C4=O)[C@H](COC(=O)c4cccnc4)N3[C@@H](C#N)[C@H](C2)N1C | 3.5 nM | 7.9 nM | 
20 | COC1=C(C)C(=O)C2=C(C1=O)[C@@H]1[C@@H]3CC4=C(C(=O)C(OC)=C(C)C4=O)[C@H](COC(=O)c4ccc(Br)cc4)N3[C@@H](C#N)[C@H](C2)N1C | 13 nM | 38 nM | 
21 | COC1=C(C)C(=O)C2=C(C1=O)[C@@H]1[C@@H]3CC4=C(C(=O)C(OC)=C(C)C4=O)[C@H](COC(=O)C(C)C)N3[C@@H](C#N)[C@H](C2)N1C | 10 nM | 22 nM | 
22 | CCC(=O)OC[C@H]1C2=C(C[C@H]3[C@H]4C5=C(C[C@@H]([C@H](C#N)N13)N4C)C(=O)C(C)=C(OC)C5=O)C(=O)C(C)=C(OC)C2=O [JORUNNAMYCIN C] | 4.2 nM | 11 nM | Activity [3]: Active
23 | COC1=C(C)C(=O)C2=C(C1=O)[C@@H]1[C@@H]3CC4=C(C(=O)C(OC)=C(C)C4=O)[C@H](COC(=O)C=C(C)C)N3[C@@H](C#N)[C@H](C2)N1C | 11 nM | 27 nM | 
24 | COC1=C(C)C(=O)C2=C(C1=O)[C@@H]1[C@@H]3CC4=C(C(=O)C(OC)=C(C)C4=O)[C@H](COC(=O)CCCl)N3[C@@H](C#N)[C@H](C2)N1C | 12 nM | 16 nM | 
25 | COC1=C(C)C(=O)C2=C(C1=O)[C@@H]1[C@@H]3CC4=C(C(=O)C(OC)=C(C)C4=O)[C@H](COC(C)=O)N3[C@@H](C#N)[C@H](C2)N1C [CYANOJORUMYCIN] | 1.4 nM | 3.2 nM | 
26 | COC1=C(C)C(=O)C2=C(C1=O)[C@@H]1[C@@H]3CC4=C(C(=O)C(OC)=C(C)C4=O)[C@H](COC(C)=O)N3[C@@H](O)[C@H](C2)N1C |  |  | Activity [3]: Active; Activity [4]: Active
27 | CCCC(=O)OC[C@H]1C2=C(C[C@H]3[C@H]4C5=C(C[C@@H]([C@H](C#N)N13)N4C)C(=O)C(C)=C(OC)C5=O)C(=O)C(C)=C(OC)C2=O | 12 nM | 34 nM | 
28 | CC=C(C)C(=O)OC[C@H]1C2=C(C[C@H]3[C@H]4C5=C(C[C@@H]([C@H](C#N)N13)N4C)C(=O)C(C)=C(OC)C5=O)C(=O)C(C)=C(OC)C2=O [RENIERAMYCIN M] |  |  | IC50 ([1]; mda-mb-435): 11 nM; IC50 ([2]; hct-116): 34 nM
29 | COC1=C(C)C(=O)C2=C(C1=O)[C@@H]1[C@@H]3CC4=C(C(=O)C(OC)=C(C)C4=O)[C@H](COC(=O)c4ccnc5ccccc45)N3[C@@H](C#N)[C@H](C2)N1C | 4.1 nM | 10 nM | 
